# Test results taken from ChEMBL document CHEMBL4811250, “Discovery and Optimization of 2H-1λ2-Pyridin-2-one Inhibitors of Mutant Isocitrate Dehydrogenase 1 for the Treatment of Cancer” (J Med Chem, 2021).
# pIC50: −log10 of the molar value. Several values for one entry are separate records, joined by “and”; a condition that tells them apart may be missing. Identical values can stand only once.
# Assays:
# [1] = tested on: Isocitrate dehydrogenase [NADP] cytoplasmic (Homo sapiens), O75874 [R132H]; assay: Inhibition of IDH1 R132H mutant (unknown origin) expressed in human U87 cells assessed as R-2-hydroxyglutarate production at 500 nM after 48 hrs by LC-MS analysis; format: cell-based; set-up: scale not given: the % may be the effect or the level left
# How it was run: (§1)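 U87-R132H cells (8000/well, DMEM high glucose, 10% FBS) were seeded, cultured overnight at 37 °C and 5% CO2, then given compound or DMSO. After 48 h, 2-HG secreted into the medium was measured by RapidFire LC-MS. Cell viability was checked by CellTiter-Glo.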
# [2] = Permeability of compound at pH 7.4 by PAMPA assay; format: ADME; details: for Papp: read-out: permeability
# How it was run: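 Stirring double-sink PAMPA using a lipid/dodecane membrane tuned for GI passive permeability, pH 7.4 on donor and acceptor sides. Compound at 0.05 mM (0.5% DMSO), 30 min permeation at room temperature with donor stirring. Donor and acceptor concentrations read by UV plate reader.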
# [3] = biological target: Isocitrate dehydrogenase [NADP] cytoplasmic (Homo sapiens, UniProt O75874, R132C); assay: Inhibition of IDH1 R132C mutant (unknown origin) assessed as reduction in NADPH consumption using alpha-KG as substrate incubated for 5 mins by diaphorase/resazurin-coupled system
# [4] = biological target: Isocitrate dehydrogenase [NADP] cytoplasmic (Homo sapiens, UniProt O75874, R132H); assay: Inhibition of IDH1 R132H mutant (unknown origin) assessed as reduction in NADPH consumption using alpha-KG as substrate incubated for 5 mins by diaphorase/resazurin-coupled system
# [5] = Kinetic solubility of the compound in pH 7.4 phosphate buffer measured after 6 hrs by UV spectroscopy; format: physicochemical; details: read-out: Kinetic_solubility
# [6] = Metabolic stability in rat liver microsomes assessed as half life incubated for 15 mins by high resolution LC/MS analysis; format: ADME, Microsome; details: 0.25 h
# How it was run: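 Rat liver microsomes (0.5 mg/mL protein) with 1.0 μM compound and NADPH regenerating system in 100 mM phosphate pH 7.4, 15 min at 37 °C. Quenched with acetonitrile containing albendazole internal standard. Percent remaining measured by high-resolution LC/MS.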
# [7] = tested on: Isocitrate dehydrogenase [NADP] cytoplasmic (Homo sapiens), O75874 [R132H]; assay: Inhibition of IDH1 R132H mutant (unknown origin) expressed in human U87 cells assessed as R-2-hydroxyglutarate production at 100 nM after 48 hrs by LC-MS analysis; format: cell-based; set-up: scale not given: the % may be the effect or the level left; how it was run: as §1
# [8] = Drug level in human U87MG cells expressing IDH1 R132H mutation transfected in NCr mouse plasma at 30 mg/kg, po measured after 36 hrs by LC-MS/MS analysis; format: ADME, organism-based, U-87MG ATCC; details: read-out: Drug uptake
# How it was run: (§2)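 Mice bearing subcutaneous U87MG glioblastoma cells carrying IDH1 R132H (1 x 10^7 cells/mouse) were staged at ~200 mg and randomized. Each received a single oral 30 mg/kg dose; vehicle was 10% NMP, 40% PEG300, 25% [30% Solutol in water], 25% DI water. K2EDTA blood and tumors were taken under isoflurane from 4 mice per group at 1–48 h. Drug was quantified by validated LC-MS/MS.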
# [9] = Drug level in human U87MG cells expressing IDH1 R132H mutation transfected in NCr mouse plasma at 30 mg/kg, po measured after 24 hrs by LC-MS/MS analysis; format: ADME, organism-based, U-87MG ATCC; details: read-out: Drug uptake; how it was run: as §2
# [10] = Tmax in CD1 mouse plasma at 30 mg/kg, po measured up to 24 hrs by LC-MS/MS analysis; format: ADME, organism-based
# How it was run: (§3)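 Fed male CD1 mice (6–8 weeks, ~25–30 g) given a single 30 mpk oral dose as a 3 mg/mL solution in 20% PEG300, 40% Solutol solution (30% w/w in water), 40% DI water. Plasma (heparin-Na, heart puncture) and whole brain taken from N=3 mice per time point, 15 min to 24 h. LC/MS/MS quantitation gave Tmax, Cmax and AUC.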
# [11] = Cmax in CD1 mouse brain at 30 mg/kg, po measured up to 24 hrs by LC-MS/MS analysis; format: ADME, organism-based; set-up: route oral, dose 30 mg/kg, time <=24; how it was run: as §3
# [12] = AUClast in CD1 mouse brain at 30 mg/kg, po measured up to 24 hrs by LC-MS/MS analysis; format: ADME, organism-based; details: in vivo; how it was run: as §3
# [13] = Drug level in human U87MG cells expressing IDH1 R132H mutation transfected in NCr mouse plasma at 30 mg/kg, po measured after 48 hrs by LC-MS/MS analysis; format: ADME, organism-based, U-87MG ATCC; details: read-out: Drug uptake; how it was run: as §2
# [14] = Ratio of Cmax in plasma to brain in CD1 mouse at 30 mg/kg, po measured up to 24 hrs by LC-MS/MS analysis; format: ADME, organism-based; details: in vivo; how it was run: as §3
# [15] = AUClast in CD1 mouse plasma at 30 mg/kg, po measured up to 24 hrs by LC-MS/MS analysis; format: ADME, organism-based; set-up: route oral, dose 30 mg/kg, time <=24; how it was run: as §3
# [16] = Cmax in CD1 mouse plasma at 30 mg/kg, po measured up to 24 hrs by LC-MS/MS analysis; format: ADME, organism-based; set-up: route oral, dose 30 mg/kg, time <=24; how it was run: as §3
# [17] = Ratio of AUClast in plasma to brain in CD1 mouse at 30 mg/kg, po measured up to 24 hrs by LC-MS/MS analysis; format: ADME, organism-based; details: in vivo; how it was run: as §3
# [18] = Tmax in CD1 mouse brain at 30 mg/kg, po measured up to 24 hrs by LC-MS/MS analysis; format: ADME, organism-based; how it was run: as §3
# [19] = tested on: Isocitrate dehydrogenase [NADP] cytoplasmic (Homo sapiens), O75874 [R132H]; assay: Inhibition of IDH1 R132H mutant (unknown origin) assessed as reduction in NADPH consumption using alpha-KG as substrate at 38 uM incubated for 5 mins by diaphorase/resazurin-coupled system relative to control
# [20] = tested on: Isocitrate dehydrogenase [NADP] cytoplasmic (Homo sapiens), O75874 [R132C]; assay: Inhibition of IDH1 R132C mutant (unknown origin) assessed as reduction in NADPH consumption using alpha-KG as substrate at 38 uM incubated for 5 mins by diaphorase/resazurin-coupled system relative to control
# Chain of Isocitrate dehydrogenase [NADP] cytoplasmic (Homo sapiens), O75874 [R132C] (O75874 whole entry R132C): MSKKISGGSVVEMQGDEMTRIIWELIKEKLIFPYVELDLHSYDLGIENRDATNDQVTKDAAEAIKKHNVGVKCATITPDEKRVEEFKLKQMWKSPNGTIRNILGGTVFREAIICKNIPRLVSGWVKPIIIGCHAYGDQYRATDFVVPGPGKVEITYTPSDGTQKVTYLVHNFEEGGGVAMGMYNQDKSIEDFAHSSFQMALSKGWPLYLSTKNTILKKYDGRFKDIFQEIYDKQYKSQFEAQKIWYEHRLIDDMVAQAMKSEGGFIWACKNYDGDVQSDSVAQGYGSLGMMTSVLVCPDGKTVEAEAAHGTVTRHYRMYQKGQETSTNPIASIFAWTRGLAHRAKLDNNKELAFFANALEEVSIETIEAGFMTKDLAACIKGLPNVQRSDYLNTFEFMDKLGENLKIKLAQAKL
# Chain of Isocitrate dehydrogenase [NADP] cytoplasmic (Homo sapiens), O75874 [R132H] (O75874 whole entry R132H): as the sequence (O75874 whole entry R132C) above, with C132H counted along it
# Chain of Isocitrate dehydrogenase [NADP] cytoplasmic (Homo sapiens, UniProt O75874, R132C) (O75874 2-414 R132C limits assumed): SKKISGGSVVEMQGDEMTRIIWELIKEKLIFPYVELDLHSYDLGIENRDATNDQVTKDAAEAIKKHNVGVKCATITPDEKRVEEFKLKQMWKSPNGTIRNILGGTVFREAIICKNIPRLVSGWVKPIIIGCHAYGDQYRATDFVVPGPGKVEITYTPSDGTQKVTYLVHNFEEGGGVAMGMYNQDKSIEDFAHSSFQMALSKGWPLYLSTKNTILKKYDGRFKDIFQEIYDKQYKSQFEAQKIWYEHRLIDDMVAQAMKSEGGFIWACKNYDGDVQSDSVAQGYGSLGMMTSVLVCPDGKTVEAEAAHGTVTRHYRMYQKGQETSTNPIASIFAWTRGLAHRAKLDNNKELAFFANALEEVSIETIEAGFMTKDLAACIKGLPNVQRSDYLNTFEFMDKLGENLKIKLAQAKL
# Chain of Isocitrate dehydrogenase [NADP] cytoplasmic (Homo sapiens, UniProt O75874, R132H) (O75874 2-414 R132H limits assumed): as the sequence (O75874 2-414 R132C limits assumed) above, with C131H counted along it
SMILES,Activity [1] [%],Papp [2] [×10⁻⁶ cm/s],pIC50 [3],pIC50 [4],solubility kinetic at 6 h [5] [µg/mL],t1/2 [6] [min],Activity [7] [%],inhibition [19] [%],inhibition [20] [%],also measured
CCc1cccc(CC)c1-n1c(C=C(C)C)c(C(=O)N2C[C@H]3CC[C@@H](C2)N3)cc(-c2nc(-c3ccc(Cl)cc3)cs2)c1=O,10,89,7.22,7.03,< 1,> 30,11,,,
CCc1ccc(Cl)cc1-n1c(C=C(C)C)c(C(=O)N2CCNCC2)cc(-c2nc(-c3ccc(Cl)cc3)cs2)c1=O,4.1,,,,< 1,> 30,5.9,,,concentration at 36 h [8]: 7.2 µM; concentration at 24 h [9]: 9.5 µM; Tmax [10]: 240 min; permeability [2]: 255 10^-6 cm/s and 434 10^-6 cm/s; Cmax [11]: 595 ng/g; AUClast [12]: 7000 ng·h/g; concentration at 48 h [13]: 6.8 µM; Ratio [14]: 3.68; AUC(0-t) at 24 h [15]: 24400 ng·h/mL; Cmax [16]: 2010 ng/mL; Ratio AUC [17]: 3.52; Tmax [18]: 360 min
CCc1cccc(CC)c1-n1c(C=C(C)C)c(C(=O)N2C3CCC2CNC3)cc(-c2nc(-c3ccc(Cl)cc3)cs2)c1=O,18,99,7.33,7.21,< 1,9,32,,,
CCc1cccc(CC)c1-n1c(CC2CCNC2)c(C(=O)N2CCNCC2)cc(-c2nc(-c3ccc(Cl)cc3)cs2)c1=O (stereo unspecified),,24,,5.00,< 1,7,,81,52,
CC1(C)CC(=O)c2cc(-c3nc(-c4ccc(Cl)cc4)cs3)c(=O)n(-c3ccccc3C(=O)O)c2C1,,,4.96,5.34,,,,96,105,
CCc1cccc(CC)c1-n1c(C)c(C(=O)NCCOC)cc(-c2nc(-c3ccc(Cl)cc3)cs2)c1=O,,,6.14,5.68,,,,92,102,
CCc1cccc(CC)c1-n1c(CC2CCOCC2)c(C(=O)N2CCNCC2)cc(-c2nc(-c3ccc(Cl)cc3)cs2)c1=O,,,6.01,5.96,,,,93,79,
COc1ccc(OC)c(-n2c3c(cc(-c4nc(-c5ccc(Cl)cc5)c[nH]4)c2=O)C(=O)CC(C)(C)C3)c1,,,5.60,5.66,,,,82,77,
CCc1cccc(CC)c1-n1c(C)c(C(=O)N2CCN(C)CC2)cc(-c2nc(-c3ccc(Cl)cc3)cs2)c1=O,,,5.92,5.54,,,,88,86,

# Continued, in another order:
Activity [1] [%],Papp [2] [×10⁻⁶ cm/s],pIC50 [3],pIC50 [4],solubility kinetic at 6 h [5] [µg/mL],t1/2 [6] [min],Activity [7] [%],inhibition [19] [%],inhibition [20] [%],SMILES,also measured
10,< 1,7.19,7.26,16,23,29,,,CCc1cccc(CC)c1-n1c(C=C(C)C)c(C(=O)N2CCNC(C(=O)O)C2)cc(-c2nc(-c3ccc(Cl)cc3)cs2)c1=O (stereo unspecified),
16,225,7.24,7.36,< 1,14,13,101,97,CCc1cccc(CC)c1-n1c(C=C(C)C)c(C(=O)N2CCNCC2)cc(-c2nc(-c3ccc(Cl)cc3)cs2)c1=O,
19,549,7.12,6.94,< 1,> 30,40,,,CCc1ccc(OC)cc1-n1c(C=C(C)C)c(C(=O)N2CCNCC2)cc(-c2nc(-c3ccc(Cl)cc3)cs2)c1=O,
8,,7.34,7.36,,,11,,,CCc1cccc(CC)c1-n1c(C=C(C)C)c(C(=O)N2CCNC(C)C2)cc(-c2nc(-c3ccc(Cl)cc3)cs2)c1=O (stereo unspecified),
,43,7.31,7.26,< 1,17,,107,96,CCc1cccc(CC)c1-n1c(CC2CC2)c(C(=O)N2CCNCC2)cc(-c2nc(-c3ccc(Cl)cc3)cs2)c1=O,
12,16,6.92,6.96,< 1,17,33,98,83,CCc1cccc(CC)c1-n1c(CC(C)C)c(C(=O)N2CCNCC2)cc(-c2nc(-c3ccc(Cl)cc3)cs2)c1=O,
13,275,7.41,7.46,< 1,2,23,,,CCc1cccc(CC)c1-n1c(C=C(C)C)c(C(=O)N2CCNC(=O)C2)cc(-c2nc(-c3ccc(Cl)cc3)cs2)c1=O,
11,40,7.28,7.41,< 1,17,14,,,CCc1cccc(CC)c1-n1c(C=C(C)C)c(C(=O)N2CCNCC2C)cc(-c2nc(-c3ccc(Cl)cc3)cs2)c1=O (stereo unspecified),
14,48,7.32,7.11,< 1,12,17,,,CCc1cccc(CC)c1-n1c(C=C(C)C)c(C(=O)N2CCNC3(CC3)C2)cc(-c2nc(-c3ccc(Cl)cc3)cs2)c1=O,
,134,7.00,7.12,< 1,27,,97,82,CCCc1c(C(=O)N2CCNCC2)cc(-c2nc(-c3ccc(Cl)cc3)cs2)c(=O)n1-c1c(CC)cccc1CC,
,,6.47,6.85,,,,102,92,CCc1cccc(CC)c1-n1c(CCOC)c(C(=O)N2CCNCC2)cc(-c2nc(-c3ccc(Cl)cc3)cs2)c1=O,
